Assay results gathered from unrelated publications.
Protocols differ between the studies behind these lines.

With `COc1ccc2c(=O)n(C)c(-c3ccccc3)nc2c1` the half-life was 0.83 h (male Sprague-Dawley rat, plasma; intravenous, 2 mg/kg).
`C#Cc1cccc(Nc2ncnc3cc(OCCOC)c(OCCOC)cc23)c1` has a half-life of 2.25 h (male Sprague-Dawley rat, plasma; oral, 12 mg/kg, single dose).
For `N#Cc1[nH]nnc1-c1cccc(OCc2cc(C(F)(F)F)ccc2C(F)(F)F)c1`, the half-life was 3.9 h (male Sprague-Dawley rat, plasma; oral, 10 mg/kg).
The half-life of `O=C(Nc1cc(F)c(F)c(F)c1)c1ccc(F)c(S(=O)(=O)NCc2cccc(B(O)O)c2)c1` is reported as 1.08 h (male Sprague-Dawley rat, plasma; oral, 20 mg/kg).
`Oc1c(Br)cc(Cl)c2cccnc12` has a half-life of 5.6 h (Sprague-Dawley rat, plasma; oral, 20 mg/kg).
`Cc1cnc(N2CC3(CCOCC3)C2)c(C(=O)Nc2ccc(C(=O)N3CCc4cc(C(=O)Nc5c(C)cccc5F)sc4-c4ccccc43)cc2)c1` gave a half-life of 3.4 h (rat, plasma; inhaled, 2.7 mg/kg, single dose).
For `N#Cc1ccc(Nc2nc(N)cc(Oc3c(F)cc(-c4ccc(C#N)cc4)cc3F)n2)cc1`, the half-life was 3.31 h (Sprague-Dawley rat, plasma; oral, 5 mg/kg).
For `COCCOC(=O)C1=C(C)NC(C)=C(C(=O)OC(C)C)C1c1cccc([N+](=O)[O-])c1` (stereo not drawn), the half-life was 6.7 h (male Sprague-Dawley rat, plasma; intravenous, 3 mg/kg).
The half-life of `CCNC(=O)c1nc(-c2ccc3[nH]c(-c4nc(C)no4)cc3c2)c(C)[nH]1` is reported as 0.9 h (Sprague-Dawley rat, plasma; intravenous, 1 mg/kg).
The half-life of `CC(C)(O)[C@H]1CC[C@H](Nc2ccc3ncc(-c4cccc(C(F)(F)F)c4)n3n2)CC1` is reported as 4.1 h (female Sprague-Dawley rat, plasma; oral, 40 mg/kg).
`CCc1nc(C(N)=O)c(Nc2ccc(N3CCC(N4CCN(C)CC4)CC3)c(OC)c2)nc1NC1CCOCC1` gave a half-life of 14.3 h (male Sprague-Dawley rat, plasma; oral, 10 mg/kg).
The half-life of `N#Cc1[nH]nnc1-c1csc(-c2ccc(Cl)cc2)n1` is reported as 2.9 h (male Sprague-Dawley rat, plasma; oral, 10 mg/kg).
With `O=C(Nc1ccc(C(F)(F)F)cc1F)N1CCC(Cc2cccc(Oc3ccc(C(F)(F)F)cn3)c2)CC1` the half-life was 5.8 h (male Sprague-Dawley rat, blood; oral, 1 mg/kg).
The half-life of `CCOC(=O)[C@@]12C[C@@H]1[C@@H](n1ccc3c(NC)nc(C#Cc4ccc(Cl)s4)nc31)[C@H](O)[C@@H]2O` is reported as 1.55 h (male Sprague-Dawley rat, plasma; oral, 3 mg/kg).
For `COc1nc(-c2cc(C)c(N[C@@H](C)c3cc(F)cc(F)c3)nn2)ccc1-n1cnc(C)c1`, the half-life was 2.2 h (male Sprague-Dawley rat, plasma; oral, 5 mg/kg, single dose).
`C[C@H](Nc1ncnc2[nH]cnc12)c1cc2cccc(Cl)c2c(=O)n1-c1ccccc1` gave a half-life of 0.82 h (male Wistar rat, plasma; oral, 25 mg/kg, single dose).
`CCc1cc(C(=O)NC)c2nccc(N3CCc4c(cc(Cn5ccnc5)cc4-c4cn(C)nc4C(F)(F)F)C3=O)c2c1` gave a half-life of 3.8 h (male Sprague-Dawley rat, plasma; oral, 50 mg/kg, single dose).
`Nc1ncn([C@H]2C[C@H](O)[C@@H](CO)O2)c(=O)n1` has a half-life of 2.43 h (male Wistar rat, plasma; intravenous, 21 µmol/kg).
With `Oc1c(-n2ccnn2)cnn1-c1cc(N2CCOCC2)ncn1` the half-life was 3 h (male rat, plasma; oral, 5 mg/kg).
The half-life of `COc1ccc2c(Cc3ccccc3F)c3n(c(=O)c2c1OC)CCc1cc2c(cc1-3)OCO2` is reported as 17.8 h (rat, plasma; oral, 5 mg/kg).
For `CCc1cc(OC)c2nccc(N3CCc4c(cc(Cn5ccnc5)cc4-c4cn(C)nc4C(F)(F)F)C3=O)c2c1`, the half-life was 1.3 h (male Sprague-Dawley rat, plasma; oral, 50 mg/kg).
For `CNCc1cc(-c2ccccc2F)n(S(=O)(=O)c2cccnc2)c1`, the half-life was 1 h (male Sprague-Dawley rat, plasma; oral, 10 mg/kg).
The half-life of `Cc1c(-c2ccccc2)cccc1N1C(=O)c2cc(CN[C@H](C(=O)O)C(C)O)c(OCc3cccc(C#N)c3)cc2C1=O` (stereo partly drawn) is reported as 6.44 h (Sprague-Dawley rat, plasma; intravenous, 5 mg/kg).
For `COc1cc2c3c(n(CCCN4CCOCC4)c(=O)c2cc1OC)-c1cc2c(cc1C3=O)OCO2`, the half-life was 3.6 h (male Fischer 344 rat, plasma; intravenous, 24 mg/m², single dose).
